Series [1] is described as follows: 1-Octanol-sodium phosphate buffer partition coefficient, log P of the compound at pH 7.4 after 4 mins. It is filed as physicochemical. In outline: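 Radiolabelled compound added to 3 g 1-octanol and 3 g NaH2PO4 buffer, pH 7.4. Mixture vortexed 1 min and centrifuged 3 min. Octanol layer removed and partition repeated two more times. log P taken from the ratio of counts/mL in octanol vs buffer after the third partition.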

Series [2] addresses T1, Sodium-dependent dopamine transporter (Homo sapiens, UniProt Q01959). Put plainly: Displacement of [125I]IPT from DAT overexpressed in LLC-PK1 cell membrane by competitive binding assay. In general terms: In a radioligand displacement assay an active substance lowers the binding of a labelled ligand.
Series [3] concerns the target T1, Sodium-dependent dopamine transporter. Put plainly: Binding affinity to DAT.
Series [4] deals with Nucleic Acid. Put plainly: Ratio of drug uptake in hippocampus to cerebellum of Sprague-Dawley rat at 30 uCi, iv measured after 30 mins by gamma counting. It is filed as ADME, organism-based. The note with it: in vivo, 0.5 h. In outline: (§1)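 Male Sprague-Dawley rats (n = 3) received 30 μCi of the 18F tracer iv and were dissected at 30 min. Brain regions gamma counted as %dose/g against injected-dose aliquots. Regional uptake expressed as a ratio to cerebellum uptake.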

For series [5], the system named is Nucleic Acid. Kind of series: Ratio of drug uptake in striatum to cerebellum of Sprague-Dawley rat at 30 uCi, iv measured after 30 mins by gamma counting. It is filed as ADME, organism-based. The conditions noted are these: in vivo, 0.5 h. In outline: as §1
Series [6] concerns Hypothalamus. Put plainly: Biodistribution in Sprague-Dawley rat hypothalamus at 30 uCi, iv measured after 30 mins by gamma counting. It is filed as ADME, organism-based. The note with it: in vivo, 0.5 h. In outline:
(§2)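 Normal male Sprague-Dawley rats (n = 3) received 30 μCi of the 18F tracer iv per rat and were sacrificed at 30 min. Organs removed, weighed and gamma counted. Striatum, hippocampus, cerebellum, cortex and hypothalamus dissected and counted separately. %dose/g calculated against diluted aliquots of the injected dose; mean ± S.D. of 3 rats.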

In series [7] the test system is Hippocampus. Put plainly: Biodistribution in Sprague-Dawley rat hippocampus at 30 uCi, iv measured after 30 mins by gamma counting. Type of series: ADME, organism-based. The note with it: in vivo, 0.5 h. In outline:
as §2

The test system of series [8] is Cortex. Put plainly: Biodistribution in Sprague-Dawley rat cortex at 30 uCi, iv measured after 30 mins by gamma counting. It is filed as ADME, organism-based. The conditions noted are these: in vivo, 0.5 h. In outline: as §2
The subject of series [9] is Striatum. Kind of series: Biodistribution in Sprague-Dawley rat striatum at 30 uCi, iv measured after 30 mins by gamma counting. It is filed as ADME, organism-based. The conditions noted are these: in vivo, 0.5 h. In outline:
as §2

Series [10] concerns Cerebellum. Kind of series: Biodistribution in Sprague-Dawley rat cerebellum at 30 uCi, iv measured after 30 mins by gamma counting. Type of series: ADME, organism-based. The conditions noted are these: in vivo, 0.5 h. In outline:
as §2

The test system of series [11] is Brain. Put plainly: Biodistribution in Sprague-Dawley rat brain at 30 uCi, iv measured after 30 mins by gamma counting. It is filed as ADME, organism-based. The note with it: in vivo, 0.5 h. In outline:
as §2

Series [12] relates to Liver. Put plainly: Biodistribution in Sprague-Dawley rat liver at 30 uCi, iv measured after 30 mins by gamma counting. Type of series: ADME, organism-based. The note with it: in vivo, 0.5 h. In outline: as §2
In series [13] the test system is Bone. Kind of series: Biodistribution in Sprague-Dawley rat bone at 30 uCi, iv measured after 30 mins by gamma counting. It is filed as ADME, organism-based, Bone element. The conditions noted are these: in vivo, 0.5 h. In outline: as §2
The subject of series [14] is Kidney. Kind of series: Biodistribution in Sprague-Dawley rat kidney at 30 uCi, iv measured after 30 mins by gamma counting. Type of series: ADME, organism-based. The conditions noted are these: in vivo, 0.5 h. In outline: as §2
The subject of series [15] is Lung. Put plainly: Biodistribution in Sprague-Dawley rat lung at 30 uCi, iv measured after 30 mins by gamma counting. The note with it: in vivo, 0.5 h. Type of series: ADME, organism-based. In outline: as §2
The subject of series [16] is Muscle tissue. Kind of series: Biodistribution in Sprague-Dawley rat muscle at 30 uCi, iv measured after 30 mins by gamma counting. The conditions noted are these: in vivo, 0.5 h. Type of series: ADME, organism-based. In outline:
as §2

For series [17], the system named is Heart. Put plainly: Biodistribution in Sprague-Dawley rat heart at 30 uCi, iv measured after 30 mins by gamma counting. It is filed as ADME, organism-based. The conditions noted are these: in vivo, 0.5 h. In outline:
as §2

Series [18] deals with Blood. Kind of series: Biodistribution in Sprague-Dawley rat blood at 30 uCi, iv measured after 30 mins by gamma counting. It is filed as ADME, organism-based. The conditions noted are these: in vivo, 0.5 h. In outline: as §2

This is an account of results in ChEMBL document CHEMBL2046339, “Synthesis and evaluation of novel tropane derivatives as potential PET imaging agents for the dopamine transporter” (Bioorg Med Chem Lett, 2012).

The structures appear in SMILES notation.

T1 sequence (Q01959 whole entry): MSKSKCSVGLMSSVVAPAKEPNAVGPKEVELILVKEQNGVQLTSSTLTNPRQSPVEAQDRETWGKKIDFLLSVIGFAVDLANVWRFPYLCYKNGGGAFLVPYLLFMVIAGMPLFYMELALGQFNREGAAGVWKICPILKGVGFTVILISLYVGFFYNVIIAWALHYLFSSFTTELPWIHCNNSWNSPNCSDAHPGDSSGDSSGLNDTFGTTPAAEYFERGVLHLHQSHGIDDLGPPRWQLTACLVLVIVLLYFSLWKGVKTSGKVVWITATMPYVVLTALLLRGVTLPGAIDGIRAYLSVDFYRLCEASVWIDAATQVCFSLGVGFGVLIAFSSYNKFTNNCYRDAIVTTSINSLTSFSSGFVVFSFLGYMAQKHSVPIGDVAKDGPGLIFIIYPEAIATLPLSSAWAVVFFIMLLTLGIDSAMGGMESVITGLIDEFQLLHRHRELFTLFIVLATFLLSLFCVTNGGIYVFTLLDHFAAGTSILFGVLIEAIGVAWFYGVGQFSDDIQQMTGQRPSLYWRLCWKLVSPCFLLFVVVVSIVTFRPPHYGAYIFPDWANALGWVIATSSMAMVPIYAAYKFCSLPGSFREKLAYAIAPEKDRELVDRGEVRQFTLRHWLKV

By logD is commonly meant the decadic logarithm of the distribution of all forms, ionised or not, between an organic phase and buffer at a given pH. As a reminder, the Ki is the dissociation constant of the complex between target and ligand, obtained from inhibition or displacement. A higher Ki goes with lower affinity. In [1], `CN(C)C[C@H]1[C@@H](c2ccc(Cl)cc2)C[C@@H]2CC[C@H]1N2CC[18F]` returned a logD at 4 min of 1.88. The Ki in [2] amounted to 18.3 nM.

`CN(CCOCC[18F])C[C@H]1[C@@H](c2ccc(Cl)cc2)C[C@@H]2CC[C@H]1N2C` gave a Ki in [2] of 4.63 nM.

In turn, `Cc1ccc([C@H]2C[C@@H]3CC[C@H]([C@H]2C(=O)OCC[18F])N3C/C=C/I)cc1` had a Ki in series [3] of 12 nM.

Take `CN(CC[18F])C[C@H]1[C@@H](c2ccc(Cl)cc2)C[C@@H]2CC[C@H]1N2C`: the Ratio in series [4] stood at 1.21; in series [5], 1.63. The Drug uptake in series [6] stood at 0.82 % ID/g; in series [7], 0.79 % ID/g; in [8], 0.91 % ID/g; in series [9], 1.07 % ID/g; in series [10] it was 0.65 % ID/g; in series [11] it was 0.72 % ID/g. The Drug uptake in [12] worked out at 3.01 % ID/g; in series [13] it was 0.43 % ID/g; in series [14] it was 3.65 % ID/g; in series [15], 5.93 % ID/g; in [16] it was 0.27 % ID/g; in [17] it was 0.8 % ID/g. In series [18], the Drug uptake is on record as 0.1 % ID/g. In [1], this compound came in with a pH-dependent lipophilicity (logD) at 4 min of 1.52. Also, the Ki in series [2] came out at 3.79 nM.

Usually Kd stands for the free concentration of one partner at which half of the binding sites on the other are occupied at equilibrium, for simple one-to-one binding. Read a high Kd as a looser complex. In the case of `COC(=O)[C@H]1[C@@H](c2ccc(Cl)cc2)C[C@@H]2CC[C@H]1N2C/C=C/[125I]`, binding in [3] was characterised by a dissociation constant (Kd) of 1.2 nM.

`CN(C)C(=O)[C@H]1[C@@H](c2ccc(Cl)cc2)C[C@@H]2CC[C@H]1N2CC[18F]` registered a logD at 4 min in [1] of -0.11. The same compound had a Ki in series [2] of 699 nM.

With `CN(C)C[C@H]1[C@@H](c2ccc(Cl)cc2)C[C@@H]2CC[C@H]1N2CCC[18F]`, the Ratio in [4] is 0.99; in series [5] it was 1.1. The Drug uptake in [6] came out at 0.43 % ID/g; in series [7], 0.44 % ID/g; in series [8], 0.52 % ID/g; in series [9] it was 0.49 % ID/g; in series [10] it was 0.44 % ID/g; in series [11] it was 0.39 % ID/g. Besides, the Drug uptake was 0.86 % ID/g in [12]; 1.04 % ID/g in series [13]; 2.08 % ID/g in series [14]; 5.58 % ID/g in series [15]; 0.3 % ID/g in [16]; 0.57 % ID/g in [17]. The compound also showed a Drug uptake in series [18] of 0.14 % ID/g. This compound also had a logD at 4 min in [1] of 1.98. Also, the inhibition constant Ki in series [2] stood at 26.9 nM.

The compound `CN(C)C(=O)[C@H]1[C@@H](c2ccc(Cl)cc2)C[C@@H]2CC[C@H]1N2CCC[18F]` displayed a logD at 4 min in series [1] of -0.07. In addition, the inhibitory constant (Ki) in [2] came out at 135 nM.

For the compound `CN(CCC[18F])C[C@H]1[C@@H](c2ccc(Cl)cc2)C[C@@H]2CC[C@H]1N2C`, the Ratio in series [4] amounted to 0.8; in series [5] it was 0.94. In addition, the Drug uptake in series [6] came to 0.63 % ID/g; in series [7], 0.54 % ID/g; in series [8], 0.68 % ID/g; in series [9], 0.63 % ID/g; in series [10] it was 0.66 % ID/g; in series [11], 0.52 % ID/g. In addition, the Drug uptake was 2.08 % ID/g in series [12]; 0.5 % ID/g in [13]; 4.63 % ID/g in [14]; 11.5 % ID/g in series [15]; 0.22 % ID/g in series [16]; 1.56 % ID/g in series [17]. This compound also came in with a Drug uptake in series [18] of 0.1 % ID/g. Moreover, the logD at 4 min in [1] came out at 1.72. In [2], this compound yielded a Ki of 2.64 nM.
